Activity calls are given as the source filed them. The rule behind the calls is not given here.
Tests used:
[1] = Anticancer activity against human NCI60 cells assessed as cell growth at 10 uM after 48 hrs by SRB assay; type: functional; details: NCI60, 48 h, read-out: Activity
Summary of the method: (§1)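 NCI primary screen: compound added at a single concentration of 10^-5 M to the human tumor cell line panel, 48 h incubation, end-point by sulforhodamine B protein staining read spectrophotometrically. Result expressed as percent growth of treated cells relative to untreated control cells.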

[2] = tested on: SF-295; assay: Anticancer activity against human SF295 cells assessed as cell growth at 10 uM after 48 hrs by SRB assay; type: functional; details: SF-295, 48 h, read-out: Activity; summary of the method: as §1
[3] = tested on: NCI60; assay: Anticancer activity against human NCI60 cells assessed as cell growth inhibition after 48 hrs by SRB assay; type: functional, cell-based
Summary of the method: (§2)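 NCI full panel of about 60 human tumor cell lines, five 10-fold dilutions from 10^-4 to 10^-8 M, 48 h continuous exposure, SRB protein assay read spectrophotometrically. Percent growth from time-zero, untreated-control and treated absorbances. GI50 is the molar concentration giving 50% net growth inhibition, TGI total inhibition, LC50 50% net cell death. Mean graph midpoints include insensitive lines at the top concentration.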

[4] = Growth inhibition of human NCI-ADR-RES cells after 48 hrs by SRB assay; type: functional; summary of the method: as §2
[5] = tested on: BT-549; assay: Growth inhibition of human BT549 cells after 48 hrs by SRB assay; type: functional; details: BT-549, 48 h; for TGI: read-out: pTGI (converted); summary of the method: as §2
[6] = tested on: U-251; assay: Growth inhibition of human U251 cells after 48 hrs by SRB assay; type: functional; details: U-251, 48 h; for TGI: read-out: pTGI (converted); summary of the method: as §2
[7] = tested on: OVCAR-4; assay: Growth inhibition of human OVCAR4 cells after 48 hrs by SRB assay; type: functional; details: OVCAR-4, 48 h; summary of the method: as §2
[8] = tested on: MDA-MB-435; assay: Growth inhibition of human MDA-MB-435 cells after 48 hrs by SRB assay; type: functional; details: MDA-MB-435, 48 h; summary of the method: as §2
[9] = tested on: SNB-75; assay: Anticancer activity against human SNB75 cells assessed as cell growth at 10 uM after 48 hrs by SRB assay; type: functional; details: SNB-75, 48 h, read-out: Activity; summary of the method: as §1
[10] = tested on: SF-539; assay: Growth inhibition of human SF539 cells after 48 hrs by SRB assay; type: functional; details: SF-539, 48 h; summary of the method: as §2
[11] = tested on: UACC-62; assay: Growth inhibition of human UACC62 cells after 48 hrs by SRB assay; type: functional; details: UACC-62, 48 h; summary of the method: as §2
[12] = tested on: PC-3; assay: Growth inhibition of human PC3 cells after 48 hrs by SRB assay; type: functional; details: PC-3, 48 h; summary of the method: as §2
[13] = tested on: T47D; assay: Growth inhibition of human T47D cells after 48 hrs by SRB assay; type: functional; summary of the method: as §2
[14] = tested on: MCF7; assay: Growth inhibition of human MCF7 cells after 48 hrs by SRB assay; type: functional; details: MCF7, 48 h; summary of the method: as §2
[15] = tested on: ACHN; assay: Growth inhibition of human ACHN cells after 48 hrs by SRB assay; type: functional; summary of the method: as §2
[16] = tested on: SNB-19; assay: Growth inhibition of human SNB19 cells after 48 hrs by SRB assay; type: functional; details: SNB-19, 48 h; summary of the method: as §2
[17] = tested on: HOP-92; assay: Growth inhibition of human HOP92 cells after 48 hrs by SRB assay; type: functional; details: HOP-92, 48 h; summary of the method: as §2
[18] = tested on: NCI-H23; assay: Growth inhibition of human NCI-H23 cells after 48 hrs by SRB assay; type: functional; details: NCI-H23, 48 h; summary of the method: as §2
[19] = tested on: HCT-116; assay: Growth inhibition of human HCT116 cells after 48 hrs by SRB assay; type: functional; details: HCT-116, 48 h; summary of the method: as §2
[20] = tested on: SF-295; assay: Growth inhibition of human SF295 cells after 48 hrs by SRB assay; type: functional; details: SF-295, 48 h; summary of the method: as §2
[21] = tested on: UO-31; assay: Anticancer activity against human UO31 cells assessed as cell growth at 10 uM after 48 hrs by SRB assay; type: functional; details: UO-31, 48 h, read-out: Activity; summary of the method: as §1
[22] = tested on: RPMI-8226; assay: Anticancer activity against human RPMI8226 cells assessed as cell growth at 10 uM after 48 hrs by SRB assay; type: functional; details: RPMI-8226, 48 h, read-out: Activity; summary of the method: as §1
[23] = tested on: HOP-92; assay: Anticancer activity against human HOP92 cells assessed as cell growth at 10 uM after 48 hrs by SRB assay; type: functional; details: HOP-92, 48 h, read-out: Activity; summary of the method: as §1
[24] = tested on: SNB-75; assay: Growth inhibition of human SNB75 cells after 48 hrs by SRB assay; type: functional; details: SNB-75, 48 h; summary of the method: as §2
[25] = tested on: OVCAR-3; assay: Growth inhibition of human OVCAR-3 cells after 48 hrs by SRB assay; type: functional; details: OVCAR-3, 48 h; summary of the method: as §2
[26] = tested on: SW-620; assay: Growth inhibition of human SW620 cells after 48 hrs by SRB assay; type: functional; details: SW-620, 48 h; summary of the method: as §2
[27] = tested on: NCI-H226; assay: Growth inhibition of human NCI-H226 cells after 48 hrs by SRB assay; type: functional; details: NCI-H226, 48 h; summary of the method: as §2
[28] = tested on: HL-60(TB); assay: Growth inhibition of human HL-60(TB) cells after 48 hrs by SRB assay; type: functional; details: HL-60, 48 h
Summary of the method: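 NCI 60-cell-line screen, five 10-fold dilutions of the compound, 48-h continuous drug exposure. Cell growth is measured with the sulforhodamine B protein stain and read spectrophotometrically against untreated controls and a time-zero plate (Tz). GI50 is the molar concentration giving 50% net growth inhibition. Values outside the tested range are reported as above or below the extreme concentration.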

[29] = tested on: SK-MEL-28; assay: Growth inhibition of human SK-MEL-28 cells after 48 hrs by SRB assay; type: functional; details: SK-MEL-28, 48 h; summary of the method: as §2
[30] = tested on: A498; assay: Growth inhibition of human A498 cells after 48 hrs by SRB assay; type: functional; details: A498, 48 h; summary of the method: as §2
[31] = tested on: SR; assay: Anticancer activity against human SR cells assessed as cell growth at 10 uM after 48 hrs by SRB assay; type: functional; details: read-out: Activity; summary of the method: as §1
[32] = tested on: DU-145; assay: Growth inhibition of human DU145 cells after 48 hrs by SRB assay; type: functional; details: DU-145, 48 h; summary of the method: as §2
[33] = tested on: RPMI-8226; assay: Growth inhibition of human RPMI8226 cells after 48 hrs by SRB assay; type: functional; details: RPMI-8226, 48 h; summary of the method: as §2
[34] = tested on: LOX IMVI; assay: Growth inhibition of human LOXIMVI cells after 48 hrs by SRB assay; type: functional; summary of the method: as §2
[35] = tested on: KM12; assay: Growth inhibition of human KM12 cells after 48 hrs by SRB assay; type: functional; details: KM12, 48 h; summary of the method: as §2
[36] = tested on: RXF 393; assay: Anticancer activity against human RXF393 cells assessed as cell growth at 10 uM after 48 hrs by SRB assay; type: functional; details: RXF 393, 48 h, read-out: Activity; summary of the method: as §1

CCN(CC)c1ccc(/C=C2\S/C(=N/c3nc4ccc(C)cc4s3)NC2=O)cc1
growth at 10 µM [1]: 69%
growth at 10 µM [2]: 22.5%
growth inhibition (GI) [3]: inactive

COc1ccc(NC(=O)COc2ccc(Cl)cc2/C=C2\S/C(=N/c3nc4ccc(C)cc4s3)NC2=O)cc1
GI50 [4]: 6.76 µM
TGI ([4]; read-out: pTGI): > 100 µM
GI50 [5]: 6.03 µM
TGI [5]: 27.5 µM
growth at 10 µM [1]: -36.9%
GI50 [6]: 5.01 µM
TGI [6]: 20 µM
GI50 [7]: 6.03 µM
TGI ([7]; read-out: pTGI): > 100 µM
GI50 [8]: 10 µM
TGI ([8]; read-out: pTGI (converted)): 34.7 µM
growth at 10 µM [9]: -86.5%
GI50 [10]: 1780 nM
TGI ([10]; read-out: pTGI (converted)): 3.63 µM
GI50 [11]: 5.37 µM
TGI ([11]; read-out: pTGI (converted)): 39.8 µM
GI50 [12]: 4.9 µM
TGI ([12]; read-out: pTGI): > 100 µM
GI50 [13]: 4.79 µM
TGI ([13]; read-out: pTGI): > 100 µM
GI50 [14]: 4.27 µM
TGI ([14]; read-out: pTGI): > 100 µM
GI50 [15]: 6.46 µM
TGI ([15]; read-out: pTGI (converted)): 66.1 µM
GI50 [16]: 5.5 µM
TGI ([16]; read-out: pTGI (converted)): 25.1 µM
GI50 [17]: 457 nM
TGI ([17]; read-out: pTGI (converted)): 10.2 µM
GI50 [18]: 7.76 µM
TGI ([18]; read-out: pTGI (converted)): 25.1 µM
GI50 [19]: 4.57 µM
TGI ([19]; read-out: pTGI (converted)): 34.7 µM
growth inhibition (GI) [3]: Active
GI50 [20]: 3.39 µM
TGI ([20]; read-out: pTGI (converted)): 15.5 µM

COc1ccc(NC(=O)COc2ccc(/C=C3\SC(=S)N(Nc4nc5ccccc5s4)C3=O)cc2OC)cc1
growth at 10 µM [1]: 107%
growth at 10 µM [21]: 78.6%
growth inhibition (GI) [3]: inactive

Cc1ccc2nc(/N=C3\NC(=O)/C(=C/c4ccc(Cl)cc4)S3)sc2c1
growth at 10 µM [1]: 56.5%
growth at 10 µM [2]: 4.01%
growth inhibition (GI) [3]: inactive

CCOC(=O)c1ccc(NC(=O)COc2ccc(Cl)cc2/C=C2\SC(=S)N(Nc3nc4ccccc4s3)C2=O)cc1
growth at 10 µM [22]: 20%
growth at 10 µM [1]: 74.7%
growth inhibition (GI) [3]: inactive

Cc1ccc2nc(/N=C3\NC(=O)/C(=C/c4cc(Cl)ccc4OCC(N)=O)S3)sc2c1
growth at 10 µM [1]: 91.8%
growth at 10 µM [23]: 51.4%
growth inhibition (GI) [3]: inactive

COc1ccc(/C=C2\S/C(=N/c3nc4ccc(C)cc4s3)NC2=O)cc1
growth at 10 µM [1]: 106%
growth at 10 µM [21]: 80.4%
growth inhibition (GI) [3]: inactive

CCN(CC)c1ccc(/C=C2\SC(=S)N(Nc3nc4ccccc4s3)C2=O)cc1
growth at 10 µM [1]: 98.5%
growth at 10 µM [21]: 77.3%
growth inhibition (GI) [3]: inactive

COc1ccc(NC(=O)COc2ccc(Cl)cc2/C=C2\SC(=S)N(Nc3nc4ccccc4s3)C2=O)cc1
GI50 [24]: 1580 nM
TGI ([24]; read-out: pTGI (converted)): 9.55 µM
GI50 [5]: 3.02 µM
TGI [5]: 8.91 µM
growth at 10 µM [1]: 50.4%
GI50 [25]: 2000 nM
TGI ([25]; read-out: pTGI (converted)): 3.72 µM
GI50 [6]: 2.95 µM
TGI [6]: 9.33 µM
GI50 [26]: 2450 nM
TGI ([26]; read-out: pTGI (converted)): 6.31 µM
GI50 [27]: 2950 nM
TGI ([27]; read-out: pTGI (converted)): 6.92 µM
GI50 [28]: 2290 nM
TGI ([28]; read-out: pTGI (converted)): 6.92 µM
GI50 [29]: 2190 nM
TGI ([29]; read-out: pTGI (converted)): 4.47 µM
GI50 [30]: 2570 nM
TGI ([30]; read-out: pTGI (converted)): 5.75 µM
growth at 10 µM [31]: -71.5%
GI50 [32]: 2090 nM
TGI ([32]; read-out: pTGI (converted)): 3.98 µM
GI50 [33]: 5.37 µM
TGI ([33]; read-out: pTGI (converted)): 12.9 µM
growth inhibition (GI) [3]: Active
GI50 [34]: 1660 nM
TGI ([34]; read-out: pTGI (converted)): 3.24 µM
GI50 [35]: 2240 nM
TGI ([35]; read-out: pTGI (converted)): 4.9 µM

COc1cc(/C=C2\SC(=S)N(Nc3nc4ccccc4s3)C2=O)ccc1O
growth at 10 µM [1]: 97.7%
growth at 10 µM [36]: -0.71%
growth inhibition (GI) [3]: inactive

From ChEMBL document CHEMBL1275294, “Synthesis and anticancer activity evaluation of 4-thiazolidinones containing benzothiazole moiety” (2010)
